The target in assay [1] is T1, D(2) dopamine receptor (Bos taurus, UniProt P20288). The assay can be described thus: Ability to displace [3H]spiperone binding from anterior pituitary Dopamine receptor D2 in the absence of GTP; NA means inactive. In a few lines: (§1)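 Bovine anterior pituitary membranes; displacement of [3H]spiperone (ca. 500 pM) with no GTP added. Specific binding defined with 3.3 μM (+)-butaclamol; buffer with 0.1% ascorbic acid in place of dithiothreitol. Triplicate points; IC50 corrected for [3H]spiperone concentration, plus pseudo Hill coefficient. Mean ± SEM (n ≥ 3) or mean ± range (n = 2).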

Assay [2] concerns the target T1, D(2) dopamine receptor. The assay can be described thus: Ability to displace [3H]spiperone binding from anterior pituitary Dopamine receptor D2 in the presence of 100 uM GTP. In a few lines: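 [3H]spiperone (ca. 500 pM) displacement in bovine anterior pituitary membranes in the presence of 100 μM GTP. Nonspecific binding set with 3.3 μM (+)-butaclamol; 0.1% ascorbic acid replaced dithiothreitol. Points in triplicate; IC50 corrected for radioligand concentration, with pseudo Hill coefficient. Mean ± SEM (n ≥ 3) or mean ± range (n = 2).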

Assay [3] addresses T1, D(2) dopamine receptor. The assay can be described thus: Ability to displace [3H]spiperone binding from anterior pituitary Dopamine receptor D2 in the absence of GTP. The method in brief:
as §1

This note sets out measurements from ChEMBL document CHEMBL1123623, “Synthesis of some [N-(2-haloalkyl)amino]tetralin derivatives as potential irreversible labels for bovine anterior pituitary D2 dopamine receptors” (J Med Chem, 1987).

Where only a bound is given, the exact number is not on record here.

T1 sequence (P20288 whole entry): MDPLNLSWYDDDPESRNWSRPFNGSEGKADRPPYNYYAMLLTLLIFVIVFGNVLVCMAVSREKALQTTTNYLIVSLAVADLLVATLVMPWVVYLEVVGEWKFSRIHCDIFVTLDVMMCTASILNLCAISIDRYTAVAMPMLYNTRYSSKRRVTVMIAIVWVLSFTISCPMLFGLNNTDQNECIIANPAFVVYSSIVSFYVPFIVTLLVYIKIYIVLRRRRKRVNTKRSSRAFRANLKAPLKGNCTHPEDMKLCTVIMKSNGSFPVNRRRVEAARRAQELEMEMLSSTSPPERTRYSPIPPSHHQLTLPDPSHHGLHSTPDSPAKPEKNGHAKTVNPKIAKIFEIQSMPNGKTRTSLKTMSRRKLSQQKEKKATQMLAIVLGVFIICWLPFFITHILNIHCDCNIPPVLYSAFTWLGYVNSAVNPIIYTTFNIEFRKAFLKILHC

Consider `O=C(CCl)NC1CCc2cc(O)c(O)cc2C1` (stereo not given), for which the concentration for half-maximal inhibition (IC50) result at D(2) dopamine receptor [1] was “Not Active”. Regarding `CCCN(CCCl)C1CCc2cc(O)c(O)cc2C1` (stereo not given), the values for the concentration for half-maximal inhibition (IC50) at D(2) dopamine receptor [2] and on D(2) dopamine receptor [3] were 0.26 µM and 0.076 µM, respectively. Take `CN(CCCl)C1CCc2cc(O)ccc2C1` (stereo not given): the half-maximal inhibitory concentration (IC50) on D(2) dopamine receptor [3] is 2.97 µM. For the molecule `COc1cc2c(cc1OC)CC(NCCCl)CC2.Cl` (stereo not given), the IC50 result at D(2) dopamine receptor [1] is “Not Active”. On to `CCCN(CCBr)C1CCc2cc(O)c(O)cc2C1` (stereo not given), for which the IC50 is greater than 100 µM on D(2) dopamine receptor [2] and 1.97 µM on D(2) dopamine receptor [3]. With `CCCN(CCCl)C1CCc2cc(OC)c(OC)cc2C1.Cl` (stereo not given), the concentration for half-maximal inhibition (IC50) result at D(2) dopamine receptor [1] is recorded as “Not Active”.

Regarding `Oc1cc2c(cc1O)CC(NCCBr)CC2` (stereo not given), the IC50 amounted to 0.42 µM on D(2) dopamine receptor [2] and 0.17 µM on D(2) dopamine receptor [3].

As to `COc1cc2c(cc1OC)CC(NCCO)CC2.Cl` (stereo not given), the IC50 result on D(2) dopamine receptor [1] is recorded as “Not Active”.

Take `CN(CCCl)C1CCc2c(ccc(O)c2O)C1` (stereo not given): the IC50 on D(2) dopamine receptor [2] was greater than 100 µM; at D(2) dopamine receptor [3] it was 32.2 µM. Consider `Oc1cc2c(cc1O)CC(NCCCl)CC2` (stereo not given), for which the concentration for half-maximal inhibition (IC50) is greater than 100 µM on D(2) dopamine receptor [2] and 0.3 µM on D(2) dopamine receptor [3]. In the case of `CN(CCCl)C1CCc2cc(O)c(O)cc2C1` (stereo not given), the IC50 came to 3.72 µM on D(2) dopamine receptor [2] and 1.82 µM at D(2) dopamine receptor [3]. On to `Br.CCCN(CC(C)Br)C1CCc2cc(O)c(O)cc2C1` (stereo not given), for which, on D(2) dopamine receptor [1], the IC50 entry is “Not Active”. Consider `CCCN(CCO)C1CCc2cc(O)c(O)cc2C1` (stereo not given), for which the half-maximal inhibitory concentration (IC50) turned out to be 2.42 µM on D(2) dopamine receptor [2] and 0.42 µM on D(2) dopamine receptor [3]. The corresponding values for `CC(Br)CNC1CCc2cc(O)c(O)cc2C1` (stereo not given) are 1.01 µM and 0.3 µM. `CCCN(CCO)C1CCc2cc(OC)c(OC)cc2C1` (stereo not given): the half-maximal inhibitory concentration (IC50) entry on D(2) dopamine receptor [1] is given as “Not Active”. On the same count and under the same terms, next, `COc1cc2c(cc1OC)CC(NC(=O)CCl)CC2` (stereo not given): “Not Active”; `CCCN(C(=O)CCl)C1CCc2cc(OC)c(OC)cc2C1` (stereo not given): “Not Active”.
